Test results taken from ChEMBL document CHEMBL3352192, “Evaluation of lignans from Heliopsis helianthoides var. scabra for their potential antimetastatic effects in the brain” (J Nat Prod, 2014).
Activity calls are given as the source filed them.

Tests used:
A2058 [1] = assay: Inhibition of adhesion of human A2058 cells to endothelial cells at 2 uM pretreated for 3 hrs before adhesion and during adhesion; type: functional, cell-based
In short: (§1)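 Confluent hCMEC/D3 monolayers and A2058 cells were each pretreated 3 h with compound. Melanoma cells were labelled with Oregon Green 488 diacetate succinimidyl ester and added to the endothelium (10^5 or 5×10^4 cells/well) in serum-free medium containing the same compound for 80 min. After washing and EtOH−AcOH fixation, attached cells were imaged and counted. Results are % of control, means ± SD, n = 3.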

hCMEC/D3 [2] = assay: Cytotoxicity against human CMEC/D3 cells at 1 to 10 uM after 8 hrs by EZ4U assay; type: functional, cell-based
In short: (§2)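 Confluent A2058, hCMEC/D3 and primary rat brain endothelial cells exposed 8 h to 10, 5, 2.5 or 1.25 μM compound. Media: serum-free MEM (A2058), serum-free EBM-2 (D3), DMEM/F12 + 5% PDS (RBEC). DMSO 0.1% (v/v) in all wells, vehicle controls. EZ4U mitochondrial dehydrogenase read-out after 45 min, OD 450 nm.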

[3] = Cytotoxicity against RBEC at 1 to 10 uM after 8 hrs by EZ4U assay; settings: rat; in short: as §2
A2058 [4] = assay: Cytotoxicity against human A2058 cells at 1 to 10 uM after 8 hrs by EZ4U assay; type: functional, cell-based; in short: as §2
A2058 [5] = assay: Inhibition of adhesion of human A2058 cells to endothelial cells at 2 uM pretreated to endothelial cells for 3 hrs before adhesion; type: functional, cell-based
In short: (§3)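 Cell-type pretreatment adhesion: either hCMEC/D3 monolayers (2 μM) or A2058 cells (5 μM) were pretreated 3 h. Labelled melanoma cells were then allowed to attach for 80 min in serum-free medium without compound. Fixed, imaged and counted; % of untreated control, means ± SD, n = 3.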

hCMEC/D3 [6] = assay: Inhibition of migration of human CMEC/D3 cells at 10 uM after 24 hrs by wound-healing assay; type: functional, cell-based
In short: (§4)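 hCMEC/D3 cells on rat-tail collagen were grown to 100% confluency, scratched with a pipet tip, and washed with PBS. They were then treated in Leibovitz medium + 5% FBS and imaged by phase contrast for 24 h at 37 °C (10× objective). Migration is given as % of control over 24 h; means ± SD, n = 4.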

hCMEC/D3 [7] = assay: Increase in integrity of human CMEC/D3 cells at 2 uM after 2 hrs by ZO-1 staining method; type: functional, cell-based
In short: (§5)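 Confluent RBECs or hCMEC/D3 cells, 2 h compound exposure (0.1% DMSO vehicle), then fixed in EtOH−AcOH 95:5 at −20 °C. Blocked with 3% BSA, rabbit anti-ZO-1 overnight, Cy3 goat anti-rabbit, Hoechst 33342 nuclei. Tight-junction staining at cell–cell contacts assessed by epifluorescence microscopy.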

A2058 [8] = assay: Inhibition of adhesion of human A2058 cells to endothelial cells at 5 uM pretreated for 3 hrs before adhesion; type: functional, cell-based; in short: as §3
Rattus norvegicus [9] = species on record: Rattus norvegicus; assay: Increase in integrity of RBEC at 5 uM after 2 hrs by ZO-1 staining method; type: functional; in short: as §5
A2058 [10] = assay: Inhibition of adhesion of human A2058 cells to endothelial cells at 10 uM pretreated for 3 hrs before adhesion and during adhesion; type: functional, cell-based; in short: as §1
A2058 [11] = assay: Inhibition of migration of human A2058 cells assessed as elongated shape with actin-rich protrusion at 5 uM using Alexa-488-labeled phalloidin by microscopy; type: functional, cell-based
In short: (§6)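 A2058 melanoma cells were treated 2 h with 5 μM compound. They were fixed in 4% HCHO, permeabilized with acetone at −20 °C for 10 min, blocked, and stained with Alexa488-phalloidin. Actin cytoskeleton and cell shape were examined by epifluorescence microscopy, with phase contrast images also taken.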

A2058 [12] = assay: Inhibition of migration of human A2058 cells assessed as elongated shape and longer protrusion at 5 uM by phase contrast microscopy; type: functional, cell-based; in short: as §6
A2058 [13] = assay: Inhibition of migration of human A2058 cells assessed as cells with stress fibers at 5 uM using Alexa-488-labeled phalloidin by microscopy; type: functional, cell-based; in short: as §6
A2058 [14] = assay: Inhibition of migration of human A2058 cells assessed as filopodia at 5 uM using Alexa-488-labeled phalloidin by microscopy; type: functional, cell-based; in short: as §6
hCMEC/D3 [15] = assay: Inhibition of migration of human CMEC/D3 cells after 24 hrs by wound-healing assay; type: functional, cell-based; in short: as §4
Rattus norvegicus [16] = species on record: Rattus norvegicus; assay: Increase in transendothelial electrical resistance in RBEC at 5 uM after 2 hrs relative to control; type: functional
In short: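 Primary RBECs from 2-week-old rats were grown on collagen/fibronectin-coated Transwell filters. After confluence they got 550 nM hydrocortisone, 250 μM CPT-cAMP and 17.5 μM RO-201724, with astrocyte-conditioned medium. Once TEER plateaued (120−140 Ω·cm2), compound was added (0.1% DMSO) and TEER was followed automatically for 2 h. Expressed as % of untreated RBECs at 2 h; means ± SD, n = 3.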

A2058 [17] = assay: Inhibition of migration of human A2058 cells assessed as expanded cells without large filopodia at 5 uM using Alexa-488-labeled phalloidin by microscopy; type: functional, cell-based; in short: as §6
A2058 [18] = assay: Inhibition of migration of human A2058 cells at 10 uM by wound-healing assay; type: functional, cell-based
In short: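 A2058 confluent monolayer was scratched, and wound closure was tracked for 24 h at 2, 5 or 10 μM by phase contrast microscopy (10× objective). Migration is expressed as % of control cells migrated over 24 h; means ± SD, n = 4, ANOVA with Bonferroni.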

CC(=O)O[C@H](c1ccc2c(c1)OCO2)[C@H]1C(=O)OC[C@@H]1Cc1ccc2c(c1)OCO2
inactive: inhibition (A2058 [1]) | Activity (hCMEC/D3 [2]) | Activity (A2058 [4])
Non-toxic: Activity [3]

O=C1OCc2c1cc1ccc3c(c1c2-c1ccc2c(c1)OCO2)OCO3 [HELIOXANTHIN]
Non-toxic: Activity [3]
active: inhibition (A2058 [5]) | inhibition (hCMEC/D3 [6]) | Activity (hCMEC/D3 [7]) | Activity (Rattus norvegicus [9]) | inhibition (A2058 [10]) | inhibition (A2058 [1]) | inhibition (A2058 [11]) | inhibition (A2058 [12]) | inhibition (A2058 [13]) | inhibition (A2058 [14]) | inhibition (hCMEC/D3 [15]) Dose-dependent effect
15%: Activity (Rattus norvegicus [16])
inactive: inhibition (A2058 [8]) | Activity (hCMEC/D3 [2]) | Activity (A2058 [4])

COC(=O)[C@H](Cc1ccc2c(c1)OCO2)[C@@H](Cc1ccc2c(c1)OCO2)C(=O)OC
Non-toxic: Activity [3]
inactive: inhibition (A2058 [1]) | Activity (hCMEC/D3 [2]) | Activity (A2058 [4])

COC(=O)/C(=C/c1ccc2c(c1)OCO2)C(Cc1ccc2c(c1)OCO2)C(=O)OC (stereo not given)
active: inhibition (A2058 [17]) | inhibition (hCMEC/D3 [6]) | Activity (hCMEC/D3 [7]) | Activity (Rattus norvegicus [9]) | inhibition (A2058 [10]) | inhibition (A2058 [12]) | inhibition (hCMEC/D3 [15]) Dose-dependent effect | Activity (Rattus norvegicus [16]) | inhibition (A2058 [18])
Non-toxic: Activity [3]
inactive: inhibition (A2058 [1]) | Activity (hCMEC/D3 [2]) | Activity (A2058 [4])

COCCCc1cc(OC)c2oc(-c3ccc4c(c3)OCO4)cc2c1
Non-toxic: Activity [3]
inactive: inhibition (A2058 [1]) | Activity (hCMEC/D3 [2]) | Activity (A2058 [4])

COC/C=C/c1cc(OC)c2oc(-c3ccc4c(c3)OCO4)cc2c1
inactive: inhibition (A2058 [1]) | Activity (hCMEC/D3 [2]) | Activity (A2058 [4])
Non-toxic: Activity [3]
